In ChEMBL document CHEMBL5370575, “Probing the Cytotoxic Signaling Induced by Eupenifeldin in Ovarian Cancer Models” (J Nat Prod, 2023):
Calls of active or inactive are those of the source.

Tests used:
OVCAR-8 [1] = assay: Cytotoxicity against human OVCAR-8 cells assessed as inhibition of cell growth for 72 hrs by CellTiter-Blue cell viability assay; assay type: functional, cell-based
Method in brief: (§1)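 5000 cells seeded in triplicate, attached overnight, then exposed for 72 h to serial concentrations in DMSO vehicle (0.05%). Viability was read by fluorometric CellTiter-Blue. IC50 in nM comes from dose–response curves relative to DMSO control. Media: OVCAR3 in RPMI1640, OVCAR5/OVCAR8 in DMEM, hFT33 in DMEM-Ham's F12 50/50, all with 10% FBS. Data are mean ± SEM, three biological replicates.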

OVCAR-8 [2] = assay: Induction of apoptosis in human OVCAR-8 cells assessed as decrease in caspase-3/7 activity at 50 nM incubated for 48 hrs in presence of by ZVAD-FMK fluorescent reporter assay
OVCAR-3 [3] = assay: Antitumor activity against human OVCAR-3 cells xenografted in immunodeficient NCr nu/nu mouse assessed as reduction in cell survival at 0.5 mg/kg, ip administrated once per day for 4 days measured on day 7 by MTT assay; assay type: functional, organism-based; conditions: time 7.0 day
Method in brief: (§2)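 Female immunodeficient NCr nu/nu mice (6–8 weeks) carried intraperitoneal polyvinylidene fluoride hollow fibres holding OVCAR3 and OVCAR8 cells (day 0). Dosed ip once daily on days 3–6 in 2% DMSO/48% PEG300/50% H₂O diluted with H₂O. Fibres retrieved on day 7; cell viability by modified MTT assay. One-way ANOVA with Dunnett's test vs vehicle.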

OVCAR-5 [4] = assay: Cytotoxicity against human OVCAR-5 cells assessed as reduction in colony formation at 10 nM incubated for 8 hrs measured after 15 days by crystal violet staining based analysis; assay type: functional, cell-based; conditions: time 368.0 hrs
Method in brief: (§3)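 Seeded at 200 cells per dish, attached overnight, exposed 8 h to 10 nM (DMSO vehicle 0.1%), then grown 15 days in untreated growth medium. Colonies fixed with 4% paraformaldehyde, stained with 0.05% crystal violet, counted and normalised to vehicle. Mean ± SEM, three biological replicates, one-way ANOVA with Dunnett's test.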

OVCAR-3 [5] = assay: Anti-ferroptotic activity against human OVCAR-3 cells assessed as decrease in lipid peroxidation at 50 nM incubated for 24 hrs by C11-BODIPY staining based flow cytometric analysis; assay type: functional, cell-based
Method in brief: (§4)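 Cells treated 24 h with 50 nM, with or without 2 μM ferrostatin-1; lipid peroxidation read as C11-BODIPY fluorescence in the green channel by flow cytometry.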

[6] = Cytotoxicity against human FT33 cells assessed as inhibition of cell growth for 72 hrs by CellTiter-Blue cell viability assay; assay type: toxicity, cell-based; method in brief: as §1
HeLa [7] = assay: Induction of autophagy in human HeLa cells harboring eGFP-LC3 assessed as increase in LC3 puncta accumulation at 250 nM incubated for 4 hrs by Hoechst 33342 and DAPI staining based analysis; assay type: functional, cell-based
Method in brief: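 HeLa stably expressing eGFP-LC3, 384-well plates, treated 4 h with serial dilutions starting at 250 nM, fixed in 4% formaldehyde, nuclei counterstained, imaged at 10× (FITC); LC3 puncta quantified by image analysis, normalised to DMSO, dose–response fitted.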

OVCAR-3 [8] = assay: Induction of autophagy in human OVCAR-3 cells assessed as reduction in cell viability at 25 nM incubated for 72 hrs in presence of bafilomycin by CellTiter-Blue Cell Viability assay; assay type: functional, cell-based
Method in brief: (§5)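 5000 cells/well attached overnight, then treated 72 h with 25 nM alone or with bafilomycin A1 (5 nM; OVCAR8 also at 1 nM); bafilomycin alone as control. Viability by CellTiter-Blue fluorescence, normalised to vehicle. One-way ANOVA with Tukey's test.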

OVCAR-5 [9] = assay: Induction of autophagy in human OVCAR-5 cells assessed as reduction in cell viability at 25 nM incubated for 72 hrs in presence of bafilomycin by CellTiter-Blue Cell Viability assay; assay type: functional, cell-based; method in brief: as §5
OVCAR-8 [10] = assay: Induction of apoptosis in human OVCAR-8 cells assessed as increase in apoptotic cells at 25 nM incubated for 48 hrs by Annexin V-FITC/propidium iodide staining based analysis; assay type: functional, cell-based
Method in brief: (§6)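 OVCAR5/OVCAR8 seeded at 175 000 and OVCAR3 at 190 000 cells per 60 mm dish, attached overnight, treated 48 h (10, 25 or 50 nM). Media and cells collected, PBS-washed, stained with annexin V-FITC/propidium iodide and read on a cell counter with gating per kit. Three biological replicates, mean ± SEM, Dunnett's test.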

OVCAR-5 [11] = assay: Induction of apoptosis in human OVCAR-5 cells assessed as increase in caspase-3/7 activity at 50 nM incubated for 48 hrs by fluorescent reporter assay
OVCAR-3 [12] = assay: Induction of ferroptosis in human OVCAR-3 cells at 0.1 to 10 uM in the presence of ferrostatin-1 by CellTiterGlo assay; assay type: functional, cell-based; conditions: dose 0.1-10 µM
Method in brief: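 OVCAR3 in 384-well plates (1000 cells/well), given 100 nM to 10 μM together with 2 μM ferrostatin-1, in triplicate; viability measured by CellTiter-Glo.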

OVCAR-3 (Homo sapiens) [13] = assay: Anti-ferroptotic activity against human OVCAR-3 cells assessed as decrease in lipid peroxidation at 50 nM incubated for 24 hrs by C11-BODIPY staining based flow cytometric analysis
OVCAR-3 [14] = assay: Induction of apoptosis in human OVCAR-3 cells assessed as increase in caspase-3/7 activity at 50 nM incubated for 48 hrs by fluorescent reporter assay
OVCAR-8 [15] = assay: Induction of apoptosis in human OVCAR-8 cells assessed as increase in caspase-3/7 activity at 50 nM incubated for 48 hrs by fluorescent reporter assay
OVCAR-5 [16] = assay: Induction of apoptosis in human OVCAR-5 cells assessed as decrease in caspase-3/7 activity at 50 nM incubated for 48 hrs in presence of by ZVAD-FMK fluorescent reporter assay
OVCAR-5 [17] = assay: Inhibition of cell migration in human OVCAR-5 cells assessed as decrease in wound closure at 10 to 25 nM incubated for 48 hrs by wound healing assay; assay type: functional, cell-based; conditions: dose 10-25 nM
Method in brief: (§7)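 Confluent monolayers scratched once, washed with PBS, then treated with 10 or 25 nM (paclitaxel 10 nM control) for 48 h. Scratch area imaged at 4× at 0 and 48 h, measured and normalised to vehicle. One-way ANOVA with Dunnett's test.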

OVCAR-3 [18] = assay: Induction of apoptosis in human OVCAR-3 cells assessed as increase in necrotic cells at 25 nM incubated for 48 hrs by Annexin V-FITC/propidium iodide staining based analysis; assay type: functional, cell-based; method in brief: as §6
[19] = Toxicity in immunodeficient NCr nu/nu mouse xenografted with human OVCAR-8 cells assessed as change in body weight at 0.5 mg/kg, ip administrated once per day for 4 days measured measured on day 7 relative to control; assay type: organism-based; conditions: in vivo, 168 h, time 7 day
Method in brief: (§8)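 Female immunodeficient NCr nu/nu mice, 6–8 weeks old, carried cells sealed in polyvinylidene fluoride hollow fibers implanted intraperitoneally on day 0. Dosing was i.p. once daily on days 3–6 in 2% DMSO:48% PEG300:50% H2O, diluted with H2O. Body weight was followed over the study, and fibers were retrieved on day 7.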

[20] = Toxicity in immunodeficient NCr nu/nu mouse xenografted with human OVCAR-3 cells assessed as change in body weight at 0.5 mg/kg, ip administrated once per day for 4 days measured measured on day 7 relative to control; assay type: organism-based; conditions: in vivo, 168 h, time 7 day; method in brief: as §8
OVCAR-8 [21] = assay: Inhibition of cell migration in human OVCAR-8 cells assessed as decrease in wound closure at 10 to 25 nM incubated for 48 hrs by wound healing assay; assay type: functional, cell-based; conditions: dose 10-25 nM; method in brief: as §7
OVCAR-8 [22] = assay: Induction of apoptosis in human OVCAR-8 cells assessed as increase in necrotic cells at 25 nM incubated for 48 hrs by Annexin V-FITC/propidium iodide staining based analysis; assay type: functional, cell-based; method in brief: as §6
OVCAR-3 [23] = assay: Induction of apoptosis in human OVCAR-3 cells assessed as increase in apoptotic cells at 25 nM incubated for 48 hrs by Annexin V-FITC/propidium iodide staining based analysis; assay type: functional, cell-based; method in brief: as §6
OVCAR-8 [24] = assay: Induction of autophagy in human OVCAR-8 cells assessed as reduction in cell viability at 25 nM incubated for 72 hrs in the presence of 1 nM bafilomycin by CellTiter-Blue Cell Viability assay; assay type: functional, cell-based; method in brief: as §5
OVCAR-8 [25] = assay: Antitumor activity against human OVCAR-8 cells xenografted in immunodeficient NCr nu/nu mouse assessed as reduction in cell survival at 0.5 mg/kg, ip administrated once per day for 4 days measured on day 7 by MTT assay; assay type: functional, organism-based; conditions: time 7.0 day; method in brief: as §2
OVCAR-3 (Homo sapiens) [26] = assay: Anti-ferroptotic activity against human OVCAR-3 cells assessed as decrease in lipid peroxidation at 50 nM incubated for 24 hrs in presence of ferrostatin-1 by C11-BODIPY staining based flow cytometric analysis
OVCAR-5 [27] = assay: Cytotoxicity against human OVCAR-5 cells assessed as inhibition of cell growth for 72 hrs by CellTiter-Blue cell viability assay; assay type: functional, cell-based; conditions: OVCAR-5, 72 h; method in brief: as §1
OVCAR-3 [28] = assay: Cytotoxicity against human OVCAR-3 cells assessed as reduction in colony formation at 10 nM incubated for 8 hrs measured after 15 days by crystal violet staining based analysis; assay type: functional, cell-based; conditions: time 368.0 hrs; method in brief: as §3
OVCAR-3 [29] = assay: Cytotoxicity against human OVCAR-3 cells assessed as inhibition of cell growth for 72 hrs by CellTiter-Blue cell viability assay; assay type: functional, cell-based; conditions: OVCAR-3, 72 h; method in brief: as §1
OVCAR-3 [30] = assay: Anti-ferroptotic activity against human OVCAR-3 cells assessed as decrease in lipid peroxidation at 50 nM incubated for 24 hrs in presence of ferrostatin-1 by C11-BODIPY staining based flow cytometric analysis; assay type: functional, cell-based; method in brief: as §4
OVCAR-3 [31] = assay: Induction of apoptosis in human OVCAR-3 cells assessed as decrease in caspase-3/7 activity at 50 nM incubated for 48 hrs in presence of by ZVAD-FMK fluorescent reporter assay
HeLa [32] = assay: Induction of autophagic flux in human HeLa cells harbouring mCherry-eGFP-LC3 assessed as increase in number of autolysosomes at 10 nM incubated for 24 hrs by Hoechst 33342 and DAPI staining based analysis; assay type: functional, cell-based
Method in brief: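 HeLa stably expressing mCherry-eGFP-LC3, 384-well plates, treated 24 h, fixed 12 min in 4% formaldehyde, nuclei stained, imaged at 10× under FITC and Texas Red filters; autolysosomes/autophagosomes quantified by high-content analysis and normalised to DMSO; chloroquine as control. Three biological replicates in duplicate.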

OVCAR-3 [33] = assay: Induction of apoptosis in human OVCAR-3 cells assessed as increase in cleaved PARP expression level at >=10 nM incubated for 72 hrs by Western blotting analysis
OVCAR-8 [34] = assay: Cytotoxicity against human OVCAR-8 cells assessed as reduction in colony formation at 10 nM incubated for 8 hrs measured after 15 days by crystal violet staining based analysis; assay type: functional, cell-based; conditions: time 368.0 hrs; method in brief: as §3
OVCAR-5 [35] = assay: Induction of apoptosis in human OVCAR-5 cells at 25 nM incubated for 48 hrs by Annexin V-FITC/propidium iodide staining based analysis; assay type: functional, cell-based; method in brief: as §6

CO/C1=C\C(C)=C\[C@@H](C)[C@@H](O)[C@@H](C)C/C(C)=C/C=C/[C@H](OC)[C@@H]([C@@H](C)[C@@H](O)[C@H](C)[C@@]2(O)C[C@@H](O)[C@H](C)[C@@H](C(C)C)O2)OC1=O
active: Activity (OVCAR-8 [1])

Cc1cc(=O)c(O)cc2c1C[C@H]1CC(C)(C)/C=C/C[C@]3(C)Oc4cc(O)c(=O)cc(C)c4C[C@H]3C[C@H](O)[C@@]1(C)O2
0.011 µM: IC50 (OVCAR-5 [27])
inactive: Activity (OVCAR-3 [8]) | Activity (OVCAR-5 [9]) | Activity (OVCAR-8 [24]) | Activity (OVCAR-8 [25]) | Activity (OVCAR-5 [35])
> 12%: Activity [19]
active: Activity (OVCAR-8 [2]) | Activity (OVCAR-3 [3]) | Activity (OVCAR-5 [4]) | Activity (OVCAR-3 [5]) | Activity (HeLa [7]) | Activity (OVCAR-8 [10]) | Activity (OVCAR-5 [11]) | Activity (OVCAR-3 [12]) | Activity (OVCAR-3 (Homo sapiens) [13]) | Activity (OVCAR-3 [14]) | Activity (OVCAR-8 [15]) | Activity (OVCAR-5 [16]) | inhibition (OVCAR-5 [17]) | Activity (OVCAR-3 [18]) | inhibition (OVCAR-8 [21]) | Activity (OVCAR-8 [22]) | Activity (OVCAR-3 [23]) | Activity (OVCAR-3 (Homo sapiens) [26]) | Activity (OVCAR-3 [28]) | Activity (OVCAR-3 [30]) | Activity (OVCAR-3 [31]) | Activity (HeLa [32]) | Activity (OVCAR-3 [33]) | Activity (OVCAR-8 [34])
0.17 µM: IC50 at 72 h [6]
<= 12%: Activity [20]
0.0097 µM: IC50 (OVCAR-3 [29])
0.012 µM: IC50 (OVCAR-8 [1]; OVCAR-8, 72 h)
